Data: ChEMBL document CHEMBL3244396, “Synthesis and antileukemic activity of 5-substituted 2,3-dihydro-6,7-bis(hydroxymethyl)-1H-pyrrolizine diesters” (J Med Chem, 1977)

Experiments:
P388 [1] = assay: Antitumor activity against mouse P388 cells allografted in female CDF1 mouse assessed as change in body weight at 50 mg/kg, ip administered daily for 9 days as Klucel suspension starting 24 hrs after tumor inoculation; type: functional; details: route intraperitoneal
How it was run: (§1)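 Ascitic fluid carrying P388 cells was inoculated ip. Compound was given ip in nine daily doses, starting 24 h after inoculation, in Klucel (hydroxypropylcellulose) suspension or in saline with Tween-80. Body-weight difference (treated minus control) was recorded on day 5. Survival was scored as %T/C of median survival time, and 30-day survival counted as cure.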

L1210 [2] = assay: Antileukemic activity against mouse L1210 cells allografted in female BDF1 mouse assessed as change in body weight at 100 mg/kg, ip administered daily for 9 days as Klucel suspension starting 24 hrs after tumor inoculation; type: functional; details: route intraperitoneal
How it was run: (§2)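 Ascitic fluid carrying L1210 cells was inoculated ip. Compound was given ip as a Klucel (hydroxypropylcellulose) suspension in nine daily doses, starting 24 h after inoculation. Body-weight difference (treated minus control) was recorded on day 5. Survival was scored as %T/C of mean survival time.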

L1210 [3] = assay: Antileukemic activity against mouse L1210 cells allografted in female BDF1 mouse assessed as change in body weight at 200 mg/kg, ip administered daily for 9 days as Klucel suspension starting 24 hrs after tumor inoculation; type: functional; details: route intraperitoneal; how it was run: as §2
P388 [4] = assay: Antitumor activity against mouse P388 cells allografted in female BDF1 mouse assessed as change in body weight at 25 mg/kg, ip administered daily for 9 days as Klucel suspension starting 24 hrs after tumor inoculation; type: functional; details: route intraperitoneal; how it was run: as §1
P388 [5] = assay: Antitumor activity against mouse P388 cells allografted in female CDF1 mouse assessed as disease cures by measuring 30-days host survival at 100 mg/kg, ip administered daily for 9 days as Klucel suspension starting 24 hrs after tumor inoculation relative to control; type: functional; details: route intraperitoneal
How it was run: (§3)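 P388 leukemia given as an ascitic fluid cell inoculum, ip, to mice of the strain and sex in each line. Nine daily ip doses were given in a Klucel (hydroxypropylcellulose) suspension, starting 24 h after inoculation. Read-out is median survival time as %T/C, with >125 taken as significant; a "cure" means 30-day survival.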

L1210 [6] = assay: Antileukemic activity against mouse L1210 cells allografted in female BDF1 mouse assessed as host mean survival time at 50 mg/kg, ip administered daily for 9 days as Klucel suspension starting 24 hrs after tumor inoculation relative to control; type: functional; details: route intraperitoneal
How it was run: (§4)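 L1210 leukemia given as an ascitic fluid cell inoculum, ip, to mice of the strain and sex in each line. Test material was given ip for nine daily doses starting 24 h after inoculation, in a Klucel (hydroxypropylcellulose) suspension. Read-out is mean survival time as %T/C versus controls, with >125 taken as significant.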

P388 [7] = assay: Antitumor activity against mouse P388 cells allografted in female BDF1 mouse assessed as change in body weight at 12.5 mg/kg, ip administered daily for 9 days as Klucel suspension starting 24 hrs after tumor inoculation; type: functional; details: route intraperitoneal; how it was run: as §1
Mus musculus [8] = assay: Toxicity in female CDF1 mouse allografted with mouse P388 cells assessed as animal survival at 50 mg/kg, ip administered daily for 9 days as Klucel suspension starting 24 hrs after tumor inoculation; type: organism-based; design: dose 50 mg/kg, route intraperitoneal; details: in vivo
How it was run: (§5)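 P-388 leukemia ascitic fluid inoculated ip. Compound given ip as a suspension in Klucel (hydroxypropylcellulose), once daily for nine doses beginning 24 h post-inoculation. Acute toxicity assessed as toxicity-day survivors per group. Survival was followed up to 30 days, with 30-day survival counted as "cure". Follows NCI screening protocols.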

P388 [9] = assay: Antitumor activity against mouse P388 cells allografted in female CDF1 mouse assessed as change in body weight at 200 mg/kg, ip administered daily for 9 days as Klucel suspension starting 24 hrs after tumor inoculation; type: functional; details: route intraperitoneal; how it was run: as §1
P388 [10] = assay: Antitumor activity against mouse P388 cells allografted in male CDF1 mouse assessed as disease cures by measuring 30-days host survival at 50 mg/kg, ip administered daily for 9 days as Klucel suspension starting 24 hrs after tumor inoculation relative to control; type: functional; details: route intraperitoneal; how it was run: as §3
[11] = Cytotoxicity against human 9KB cells treated as ethanol solution; type: functional; details: read-out: ED50 (the source's name)
How it was run: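 Compound applied as an ethanol solution; activity read out as ED50 under the general screening protocol.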

Mus musculus [12] = assay: Toxicity in male CDF1 mouse allografted with mouse P388 cells assessed as animal survival at 25 mg/kg, ip administered daily for 9 days as Klucel suspension starting 24 hrs after tumor inoculation; type: organism-based; design: dose 25 mg/kg, route intraperitoneal; details: in vivo; how it was run: as §5
L1210 [13] = assay: Antileukemic activity against mouse L1210 cells allografted in female BDF1 mouse assessed as change in body weight at 50 mg/kg, ip administered daily for 9 days as Klucel suspension starting 24 hrs after tumor inoculation; type: functional; details: route intraperitoneal; how it was run: as §2
Mus musculus [14] = assay: Toxicity in male CDF1 mouse allografted with mouse P388 cells assessed as animal survival at 12.5 mg/kg, ip administered daily for 9 days as Klucel suspension starting 24 hrs after tumor inoculation; type: organism-based; design: dose 12.5 mg/kg, route intraperitoneal; details: in vivo; how it was run: as §5
P388 [15] = assay: Antitumor activity against mouse P388 cells allografted in male CDF1 mouse assessed as disease cures by measuring 30-days host survival at 25 mg/kg, ip administered daily for 9 days as Klucel suspension starting 24 hrs after tumor inoculation relative to control; type: functional; details: route intraperitoneal; how it was run: as §3
P388 [16] = assay: Antitumor activity against mouse P388 cells allografted in male CDF1 mouse assessed as change in body weight at 25 mg/kg, ip administered daily for 9 days as Klucel suspension starting 24 hrs after tumor inoculation; type: functional; details: route intraperitoneal; how it was run: as §1
P388 [17] = assay: Antitumor activity against mouse P388 cells allografted in male CDF1 mouse assessed as disease cures by measuring 30-days host survival at 6.25 mg/kg, ip administered daily for 9 days as Klucel suspension starting 24 hrs after tumor inoculation relative to control; type: functional; details: route intraperitoneal; how it was run: as §3
Mus musculus [18] = assay: Toxicity in female CDF1 mouse allografted with mouse P388 cells assessed as animal survival at 200 mg/kg, ip administered daily for 9 days as Klucel suspension starting 24 hrs after tumor inoculation; type: organism-based; design: dose 200 mg/kg, route intraperitoneal; details: in vivo; how it was run: as §5
P388 [19] = assay: Antitumor activity against mouse P388 cells allografted in female CDF1 mouse assessed as change in body weight at 100 mg/kg, ip administered daily for 9 days as Klucel suspension starting 24 hrs after tumor inoculation; type: functional; details: route intraperitoneal; how it was run: as §1
Mus musculus [20] = assay: Toxicity in female BDF1 mouse allografted with mouse L1210 cells assessed as animal survival at 200 mg/kg, ip administered daily for 9 days as Klucel suspension starting 24 hrs after tumor inoculation measured on fifth day; type: organism-based; design: dose 200 mg/kg, route intraperitoneal; details: in vivo
How it was run: (§6)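 L1210 leukemia passaged as ascitic fluid and inoculated ip. Test agent given ip as a Klucel (hydroxypropylcellulose) suspension, nine daily doses starting 24 h after tumor inoculation. Acute toxicity read as toxicity-day survivors per group (out of 6), recorded on day 5. Animal weight difference T − C was also recorded. Follows NCI screening protocols.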

P388 [21] = assay: Antitumor activity against mouse P388 cells allografted in female BDF1 mouse assessed as change in body weight at 6.25 mg/kg, ip administered daily for 9 days as Klucel suspension starting 24 hrs after tumor inoculation; type: functional; details: route intraperitoneal; how it was run: as §1
Mus musculus [22] = assay: Toxicity in female BDF1 mouse allografted with mouse L1210 cells assessed as animal survival at 50 mg/kg, ip administered daily for 9 days as Klucel suspension starting 24 hrs after tumor inoculation measured on fifth day; type: organism-based; design: dose 50 mg/kg, route intraperitoneal; details: in vivo; how it was run: as §6
L1210 [23] = assay: Antileukemic activity against mouse L1210 cells allografted in female BDF1 mouse assessed as host mean survival time at 100 mg/kg, ip administered daily for 9 days as Klucel suspension starting 24 hrs after tumor inoculation relative to control; type: functional; details: route intraperitoneal; how it was run: as §4

Compound: CC(=O)OCc1c(COC(C)=O)c(-c2ccccc2)n2c1CCC2
- Activity (P388 [1]): -2.5 g
- Activity (L1210 [2]): -2.3 g
- Activity (L1210 [3]): -2.8 g
- Activity (P388 [4]): -2 g
- T/C (P388 [5]): 49%
- T/C (L1210 [6]): 114%
- Activity (P388 [7]): -1.2 g
- Activity (Mus musculus [8]): Non-toxic
- Activity (P388 [9]): 0.5 g
- T/C (P388 [10]): 87%
- EC50 [11]: > 100 µg/mL
- Activity (Mus musculus [12]): Non-toxic
- Activity (L1210 [13]): -2.6 g
- Activity (Mus musculus [14]): Non-toxic
- T/C (P388 [15]): 142%
- Activity (P388 [16]): -1.2 g
- T/C (P388 [17]): 125%
- Activity (Mus musculus [18]): Toxic
- Activity (P388 [19]): -2.8 g
- Activity (Mus musculus [20]): Toxic
- Activity (P388 [21]): -0.4 g
- Activity (Mus musculus [22]): Non-toxic
- T/C (L1210 [23]): 107%
